The full list was thinned out, with hits kept by preference.
T cruzi intra: inhibitors of intracellular Trypanosoma cruzi; intracellular Trypanosoma cruzi in host cells, plate reader; activity score (inhibition), % at 5.01 µM; 22,000 tested, 4.9% active; in the data active = activity score above about 55%; inconclusive = no clear call, values can overlap the other calls;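 note: parasites and compound incubated about four days before reading; 0% = median of neutral control wells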
INS-1E rescue: preserves ATP levels in cytokine-treated INS-1E cells. INS-1E cytokine-induced death, ATP luminescence, 48 h; normalised: neutral wells 0, positive control 100. AID 488910. 20,000 tested, 0.1% active. protection from cytokine-induced ATP loss, % at 10 µM;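 active = mean replicate protection from cytokine-induced ATP loss at least 50% and at least 75% of replicates each reaching 50%; inconclusive = meets only one of the two criteria, mean or replicate share; inactive = fails both the mean and replicate share criteria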
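Material: INS-1E rat cells; Quantity: 8000 cells/well; Buffer or medium: phenol-red-free RPMI with 5% fetal bovine serum; Probe or stimulus: cytokine cocktail of IFN-γ, TNF-α and IL-1β; Compound dosing: single test concentration per compound, delivered by pin transfer; Incubation: 48 h co-treatment, 10 min post-lysis read; Signal: CellTiter-Glo luminescence.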
A1 apoptosis 2: compounds inhibiting A1, read as caspase activation. AID 2465. 24,000 tested, under 10 active. MEF A1-2A-BIM cells, caspase-Glo luminescence, 3 h; percent of clofoctol response, DMSO zero. caspase activation, % (concentration not given with the values); in the data active = caspase activation above about 5.9%; inconclusive = no clear call, values can overlap the other calls; inactive = below about 2.2%
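Material: A1-2A-BIM-expressing MEF cells. Buffer or medium: RPMI-1640 plus 10% FBS. Incubation: cells settled overnight, compound exposure 3 h at 37 °C, 5% CO2. Signal: Caspase-Glo 3/7 luminescence, 1 h at room temperature.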
* = called active by the depositor; ? = inconclusive; nt = not tested or not shown.

SMILES | T cruzi intra | INS-1E rescue | A1 apoptosis 2
C[C@@H]1CCCCO[C@@H](CN(C)S(=O)(=O)c2cccs2)[C@@H](C)CN([C@H](C)CO)C(=O)c2cc(NC(=O)Nc3ccc(C(F)(F)F)cc3)ccc2O1 | 67* | -12 | 0
C[C@H]1CN([C@@H](C)CO)C(=O)Cc2cc(NC(=O)Nc3ccc(C(F)(F)F)cc3)ccc2O[C@@H]1CN(C)Cc1ccc(Cl)c(Cl)c1 | -5 | -12 | nt
CC(C)OC(=O)N(C)C[C@H]1OCc2cn(nn2)CCCC(=O)N([C@H](C)CO)C[C@H]1C | 1 | nt | 0
COc1ccc(NC(=O)Nc2ccc3c(c2)C(=O)N([C@H](C)CO)C[C@H](C)[C@@H](CN(C)Cc2ccc(C(F)(F)F)cc2)OCCCC[C@@H](C)O3)cc1 | 63* | -16 | 1
O=C(O)C1=C[C@H](c2ccc3c(c2)Cc2ccccc2-3)C[C@H](OCc2ccc(CO)cc2)O1 | nt | nt | -4
O=C(CCCCCCC(=O)Nc1ccccc1O)N/N=C/c1ccc([N+](=O)[O-])s1 | 89* | -36 | -2
C[C@H]1CN([C@@H](C)CO)C(=O)Cc2cc(NC(=O)Nc3ccc(F)cc3)ccc2O[C@@H]1CN(C)Cc1ccc(C(=O)Nc2ccccc2N)cc1 | 33 | 6 | -1
COc1ccc([Si](C)(C)[C@@H]2[C@@H](CCn3cc(CCO)nn3)O[C@]3(C(=O)N(C)c4ccccc43)[C@H]2C)cc1 | nt | nt | 1
C[C@H]1CN([C@@H](C)CO)C(=O)Cc2cc(NC(=O)Nc3ccccc3)ccc2O[C@@H]1CN(C)Cc1ccc(C(F)(F)F)cc1 | 27 | -24 | 0
C[C@H](CO)N1C[C@H](C)[C@H](CN(C)Cc2ccc(Cl)c(Cl)c2)Oc2ccc(NC(=O)Nc3ccc(C(F)(F)F)cc3)cc2CC1=O | 63* | -9 | nt
CCCC(O)C#Cc1cnc2c(c1)C(=O)N([C@H](C)CO)C[C@H](C)[C@H](CN(C)S(=O)(=O)c1cccc(F)c1)O2 (stereo partly specified) | 24 | nt | -1
C[C@@H]1CN([C@@H](C)CO)C(=O)c2cc(NC(=O)Nc3ccc(C(F)(F)F)cc3)ccc2O[C@@H]1CN(C)Cc1ccc(Cl)c(Cl)c1 | 75* | -46 | 0
C[C@H]1CN([C@@H](C)CO)C(=O)c2cc(NS(=O)(=O)c3ccc(F)cc3)ccc2O[C@H]1CN(C)Cc1ccc(C(F)(F)F)cc1 | 55* | nt | nt
C[C@H](CO)N1C[C@H](C)[C@@H](CN(C)Cc2ccc(Cl)c(Cl)c2)Oc2ccc(NC(=O)Nc3ccc(F)cc3)cc2CC1=O | nt | nt | 0
C[C@@H]1CN([C@@H](C)CO)C(=O)Cc2cc(NC(=O)Cc3cn(C)c4ccccc34)ccc2O[C@@H]1CN(C)Cc1ccccc1 | 21 | -16 | -1
C[C@@H]1CN([C@H](C)CO)C(=O)c2cccc(NC(=O)Nc3cccc4ccccc34)c2O[C@H]1CN(C)C(=O)NC1CCCCC1 | 10 | 5 | -1
C[C@H]1CN([C@@H](C)CO)C(=O)Cc2cc(NS(=O)(=O)c3ccccc3)ccc2O[C@H]1CN(C)Cc1ccc(Cl)c(Cl)c1 | 25 | -29 | 0
C[C@H](CO)N1C[C@H](C)[C@@H](CN(C)S(=O)(=O)c2ccc(F)cc2)Oc2ccc(NC(=O)CCCCCC(=O)Nc3ccccc3N)cc2C1=O | -13 | 16 | 1
C[C@H]1CN([C@@H](C)CO)C(=O)c2cccc(NC(=O)c3ccncc3)c2O[C@@H]1CN(C)Cc1ccc(Cl)c(Cl)c1 | 77* | -10 | -2
C[C@H](CO)N1C[C@H](C)[C@H](CN(C)Cc2ccc(-c3ccccc3)cc2)Oc2c(NS(=O)(=O)c3ccc(F)cc3)cccc2C1=O | 58* | -33 | 0
CCN(CC)c1ccc(/C=N/NC(=O)CCCCCCC(=O)Nc2ccccc2O)c(O)c1 | 66* | -8 | 0
C[C@H](CO)N1C[C@H](C)[C@@H](CN(C)Cc2ccc(C(F)(F)F)cc2)Oc2ccc(NC(=O)Nc3ccccc3)cc2CC1=O | nt | nt | 2
C[C@@H]1CCCCO[C@@H](CN(C)Cc2ccc(C(=O)O)cc2)[C@@H](C)CN([C@H](C)CO)C(=O)c2cc(NS(=O)(=O)c3ccc(Cl)cc3)ccc2O1 | 0 | 8 | 0
COC(=O)c1cn(CC(=O)N2CCN(c3ccccc3)CC2)nn1 | nt | nt | 0
COc1ccc(NC(=O)Nc2ccc3c(c2)CC(=O)N([C@@H](C)CO)C[C@@H](C)[C@@H](CN(C)Cc2ccc(Oc4ccccc4)cc2)O3)cc1 | 60* | -12 | 2
SMILES | T cruzi intra | INS-1E rescue | A1 apoptosis 2
C[C@H](CO)N1C[C@H](C)[C@@H](CN(C)Cc2ccc(Oc3ccccc3)cc2)Oc2c(NC(=O)Nc3ccc(F)cc3)cccc2C1=O | 59* | -36 | 1
Cc1ccc(S(=O)(=O)Nc2ccc3c(c2)CC(=O)N([C@H](C)CO)C[C@@H](C)[C@H](CN(C)S(=O)(=O)c2cn(C)cn2)O3)cc1 | -19 | 7 | 2
C[C@H](CO)N1C[C@H](C)[C@H](CN(C)S(=O)(=O)c2cn(C)cn2)Oc2ccc(NC(=O)Nc3ccc4c(c3)OCO4)cc2C1=O | 1 | 1 | 0
Cc1noc(C)c1S(=O)(=O)Nc1ccc2c(c1)CC(=O)N([C@@H](C)CO)C[C@H](C)[C@H](CN(C)Cc1ccc(-c3ccccc3)cc1)O2 | 19 | -12 | -1
C[C@H]1CN([C@@H](C)CO)C(=O)Cc2cc(NS(=O)(=O)c3cccs3)ccc2O[C@@H]1CN(C)CC1CC1 | -16 | 3 | -2
C[C@H]1CN([C@@H](C)CO)C(=O)c2cccc(NC(=O)c3ccc(-c4nccs4)cc3)c2O[C@@H]1CN(C)Cc1ccc(-c2ccccc2)cc1 | 70* | -29 | -1
C[C@H](CO)N1C[C@H](C)[C@@H](CN(C)Cc2ccc(C(=O)Nc3ccccc3N)cc2)Oc2ccc(NC(=O)Cn3cnnn3)cc2C1=O | 69* | -11 | nt
C[C@H]1CN([C@@H](C)CO)C(=O)Cc2cc(NC(=O)CCC(F)(F)F)ccc2O[C@@H]1CN(C)Cc1ccc(Oc2ccccc2)cc1 | 59* | -11 | -1
Cc1noc(C)c1NC(=O)N(C)C[C@H]1OCCCC[C@@H](C)Oc2ccc(NS(=O)(=O)c3cn(C)cn3)cc2C(=O)N([C@H](C)CO)C[C@@H]1C | -43 | 14 | -1
C[C@H](CO)N1C[C@H](C)[C@H](CN(C)Cc2ccc(C(F)(F)F)cc2)Oc2ccc(NS(=O)(=O)c3ccc(F)cc3)cc2C1=O | -7 | -5 | 1
C[C@H]1CN([C@@H](C)CO)C(=O)c2cc(NS(=O)(=O)c3cccs3)ccc2O[C@H]1CN(C)S(=O)(=O)c1ccccc1 | 23 | nt | -2
C[C@@H]1CN([C@@H](C)CO)C(=O)c2cccc(N(C)C)c2O[C@@H]1CN(C)C(=O)Nc1ccc(C(F)(F)F)cc1 | 36 | 1 | 1
CNC[C@@H]1Oc2ccc(NC(=O)NC3CCCCC3)cc2CC(=O)N([C@H](C)CO)C[C@@H]1C | -31 | 10 | nt
C[C@@H]1CN([C@H](C)CO)C(=O)Cc2cc(NC(=O)Nc3ccc(C(F)(F)F)cc3)ccc2O[C@@H]1CN(C)Cc1ccc(C(F)(F)F)cc1 | 68* | -65 | 1

Source: PubChem (Broad Institute)
